# ChEMBL document CHEMBL3272197, “Synthesis and in vitro evaluation of 8-hydroxyquinoline analogs as inhibitors of dental plaque” (J Med Chem, 1976)
# Columns and labels:
# [1] = 1-Octanol-water partition coefficient, log P of the compound after 90 mins; format: physicochemical
# Outline: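 Partitioning between 1-octanol and water. Phase volume ratio and sample amount set so that the aqueous-layer absorbance fell mostly between 0.2 and 0.9 in a 1-cm cell. The aqueous concentration was read spectrophotometrically and the octanol concentration was taken by difference. P = C_octanol/C_H2O. At least triplicate determinations used different sample amounts, and the mean log P is reported.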
# Streptococcus mutans [2] = assay: Antibacterial activity against Streptococcus mutans 6715 assessed as inhibition of plaque formation in human teeth at 10^-1 M after 48 hrs; format: functional; conditions: Streptococcus mutans, 6715, 48 h
# Outline: (§1)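 Sterilized extracted human teeth were immersed in Me2SO solutions of compound for two 1-min periods, each followed by 1-min air exposure. Teeth were then washed in distilled water for 5 min and incubated anaerobically at 37° in sucrose-containing trypticase broth with S. mutans.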
# Streptococcus mutans [3] = assay: Antibacterial activity against Streptococcus mutans 6715 assessed as inhibition of plaque formation in human teeth at 10^-2 M after 24 hrs; format: functional; conditions: Streptococcus mutans, 6715, 24 h; outline: as §1
# Streptococcus mutans [4] = assay: Antibacterial activity against Streptococcus mutans 6715 assessed as inhibition of plaque formation in human teeth at 10^-2 M after 48 hrs; format: functional; conditions: Streptococcus mutans, 6715, 48 h; outline: as §1
# Streptococcus mutans [5] = assay: Antibacterial activity against Streptococcus mutans 6715 assessed as inhibition of plaque formation in human teeth at 10^-1 M after 24 hrs; format: functional; conditions: Streptococcus mutans, 6715, 24 h; outline: as §1
# Streptococcus mutans [6] = assay: Antibacterial activity against Streptococcus mutans 6715 assessed as growth inhibition at 10^-4 M after 24 hrs; format: functional; conditions: Streptococcus mutans, 6715, 24 h; read-out: GI
# Outline: (§2)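 Test compounds as HCl salts were added in aqueous solution to sterile trypticase broth with 50% sucrose stock, then inoculated with a 24-hr culture of S. mutans 6715. Cultures were incubated anaerobically (Gaspak) at 37°. Bacterial growth was scored at 24 and 48 hr, with a solvent control run concurrently.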
# Streptococcus mutans [7] = assay: Antibacterial activity against Streptococcus mutans 6715 assessed as growth inhibition at 10^-5 M after 24 hrs; format: functional; conditions: Streptococcus mutans, 6715, 24 h; read-out: GI; outline: as §2
# Streptococcus mutans [8] = assay: Antibacterial activity against Streptococcus mutans 6715 assessed as growth inhibition at 10^-6 M after 24 hrs; format: functional; conditions: Streptococcus mutans, 6715, 24 h; read-out: GI; outline: as §2
# Streptococcus mutans [9] = assay: Antibacterial activity against Streptococcus mutans 6715 assessed as growth inhibition at 10^-6 M after 48 hrs; format: functional; conditions: Streptococcus mutans, 6715, 48 h; read-out: GI; outline: as §2
# Streptococcus mutans [10] = assay: Antibacterial activity against Streptococcus mutans 6715 assessed as growth inhibition at 10^-4 M after 48 hrs; format: functional; conditions: Streptococcus mutans, 6715, 48 h; read-out: GI; outline: as §2
# Streptococcus mutans [11] = assay: Antibacterial activity against Streptococcus mutans 6715 assessed as growth inhibition at 10^-5 M after 48 hrs; format: functional; conditions: Streptococcus mutans, 6715, 48 h; read-out: GI; outline: as §2
SMILES,logP at 1.5 h [1],inhibition at 100000 µM (Streptococcus mutans [2]) [%],inhibition at 10000 µM (Streptococcus mutans [3]) [%],inhibition at 10000 µM (Streptococcus mutans [4]) [%],inhibition at 100000 µM (Streptococcus mutans [5]) [%],inhibition of growth at 100 µM (Streptococcus mutans [6]) [%],inhibition of growth at 10 µM (Streptococcus mutans [7]) [%],inhibition of growth at 1 µM (Streptococcus mutans [8]) [%],inhibition of growth at 1 µM (Streptococcus mutans [9]) [%],inhibition of growth at 100 µM (Streptococcus mutans [10]) [%],inhibition of growth at 10 µM (Streptococcus mutans [11]) [%]
Oc1ccc(F)c2cccnc12 [listing 1 of 2 here],2.3,80,80,60,80,–,–,–,–,–,–
OCc1ccc(O)c2ncccc12 [listing 1 of 2 here],1,0,–,–,0,–,–,–,–,–,–
O=Cc1ccc(O)c2ncccc12 [listing 1 of 2 here],1.63,80,40,40,100,–,–,–,–,–,–
COCc1ccc(O)c2ncccc12 [listing 1 of 2 here],1.78,60,20,20,80,–,–,–,–,–,–
Oc1ccc(I)c2cccnc12 [listing 1 of 2 here],3.27,100,80,20,100,–,–,–,–,–,–
CC(=O)c1ccc(O)c2ncccc12 [listing 1 of 2 here],1.8,100,60,60,100,–,–,–,–,–,–
N#CCc1ccc(O)c2ncccc12 [listing 1 of 2 here],1.81,80,0,0,80,–,–,–,–,–,–
COC(=O)Cc1ccc(O)c2ncccc12 [listing 1 of 2 here],1.59,100,20,0,100,–,–,–,–,–,–
CCOC(=O)Cc1ccc(O)c2ncccc12 [listing 1 of 2 here],2.26,80,20,0,100,–,–,–,–,–,–
Oc1cccc2cccnc12,–,–,–,–,–,100,100,0,0,100,100
CC(=O)c1ccc(O)c2ncccc12 [listing 2 of 2 here],–,–,–,–,–,100,100,0,0,100,0
OCc1ccc(O)c2ncccc12 [listing 2 of 2 here],–,–,–,–,–,0,–,–,–,0,–
N#CCc1ccc(O)c2ncccc12 [listing 2 of 2 here],–,–,–,–,–,80,0,–,–,20,–
COC(=O)Cc1ccc(O)c2ncccc12 [listing 2 of 2 here],–,–,–,–,–,100,60,0,0,100,0
CCOC(=O)Cc1ccc(O)c2ncccc12 [listing 2 of 2 here],–,–,–,–,–,100,100,0,0,100,0
Oc1ccc(I)c2cccnc12 [listing 2 of 2 here],–,–,–,–,–,100,100,0,0,100,60
O=Cc1ccc(O)c2ncccc12 [listing 2 of 2 here],–,–,–,–,–,100,0,–,–,100,–
O=C(O)Cc1ccc(O)c2ncccc12 [listing 1 of 2 here],–,0,–,–,0,–,–,–,–,–,–
Oc1ccc(O)c2ncccc12 [listing 1 of 2 here],1.42,0,0,0,60,–,–,–,–,–,–
Oc1ccc(F)c2cccnc12 [listing 2 of 2 here],–,–,–,–,–,100,80,0,0,100,0
O=C(O)Cc1ccc(O)c2ncccc12 [listing 2 of 2 here],–,–,–,–,–,0,–,–,–,0,–
COCc1ccc(O)c2ncccc12 [listing 2 of 2 here],–,–,–,–,–,100,0,–,–,80,–
Oc1ccc(O)c2ncccc12 [listing 2 of 2 here],–,–,–,–,–,0,–,–,–,0,–
Oc1cccc2cccnc12 [OXYQUINOLINE],1.94,100,0,0,100,–,–,–,–,–,–
